For 19 molecules, outcome results are on record in PubChem BioAssay.

Each structure is given as a SMILES string. Active and inactive are the calls of the source.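 How the source made its calls: active means a full or partial loss of lipid-probe fluorescence in the fish gall bladder, intestine or both, judged by eye; inactive means no fluorescence loss, or compound toxic to the fish.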

The nature of this test: inhibitors of larval lipid processing in zebrafish, primary screen, whole organism, PED6 fluorescence, gall bladder and intestine (AID 686).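 Further: larvae 5 to 7 days old with five fish per well; signal comes from phospholipase A2 cleavage of quenched PED6 carried via bile.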 The following applies: Zebrafish larvae PED6 lipid processing, fluorescence scoring; screened at 20 µM (by protocol). A digest of the protocol: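 System: live zebrafish larvae aged 5-7 days, whole organism; measure: graded gall bladder and intestinal fluorescence inhibition per well; incubation: overnight exposure; reagent: ingested quenched lipid PED6 at 100 nM; signal: By-eye fluorescence microscopy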
For `C/C(NC(=O)c1cccs1)=C1\C(=O)C[C@@H]2[C@H]1C2(C)C`, the result was inactive.

On to `CC1CCN(c2[nH]c(=S)c(C#N)c3c2CCCC3)CC1`, for which the outcome was inactive.

Consider `CCC(=O)Nc1ccc(-c2nnc(SCC(=O)NCC3CCCO3)n2C)cc1` (centres undefined), for which the molecule was classed as inactive.

For `Cc1nnc(N2CCCCC2)c2ccccc12`, the molecule was called inactive.

`Cc1cccc(-n2ncc3c(NCCN4CCOCC4)ncnc32)c1`: the molecule was called inactive.

Turning to `N#CCCN(C(=O)c1ccco1)c1ccccc1`, the call was inactive.

As to `N#Cc1c(N)nc(SCC(=O)NCc2ccc3c(c2)OCO3)c(C#N)c1-c1cccs1`, the molecule was classed as inactive.

With `CCC1CC2(C)NC(=O)c3c(sc4c3CC(C)(C)OC4)N2C1=O` (centres undefined), the molecule was called inactive.

Consider `C=CCN=C(C)C1=C(O)CCC1=O`, for which the result was inactive.

In the case of `Cc1ccc(-n2ncc3c(NCc4cccnc4)ncnc32)c(C)c1`, the molecule was called inactive.

In the case of `Clc1ccc(COc2ccccn2)c(Cl)c1`, the molecule was classed as inactive.

On to `Cc1cc(=O)oc(C)c1C(=O)Nc1ccc2nsnc2c1`, for which the call was inactive.

On to `O=C(C1CCCCC1)N1CCCn2c1nc1ccccc12`, for which the call was inactive.

Turning to `CCc1nc(NCC2CCCO2)c(C#N)c2c1COC(C)(C)C2` (centres undefined), the call was inactive.

In the case of `CCc1nc(N2CCOCC2)c(C#N)c2c1CCCC2`, the molecule was called inactive.

`CCc1cc(=O)oc2cc(C)c(CN3CCCC(C)C3)c(O)c12` (centres undefined): the outcome was inactive.

Take `C=CCN=C(NC#N)SCCc1ccccc1`: the molecule was called inactive.

For the molecule `CCN(CC)CCN1C(=O)c2ccccc2NC1c1cc(OC)c(OC)c(OC)c1` (centres undefined), the outcome was inactive.

Turning to `COc1ccc(C2C(C#N)=C(N)Oc3cc(C)n(CCN4CCOCC4)c(=O)c32)cc1OC` (centres undefined), the molecule was called inactive.
